{"data": "Results gathered from unrelated publications", "target": "Casein kinase II subunit alpha (CSNK2A1, Homo sapiens, UniProt P68400)", "note": "Protocols differ between the studies behind these lines."}
{"SMILES": "Cn1c2c(c3ccc(Cl)c(Cl)c31)C(C#N)C1(CCCCC1)NC2=O (racemic)", "observed": "thermal stability", "method": "DSF", "tested at": "10 µM", "measurement": "ΔTm", "value": "0.7 °C"}
{"SMILES": "CCCS(=O)(=O)Nc1ccc(F)c(C(=O)c2c[nH]c3ncc(-c4ccc(Cl)cc4)cc23)c1F", "observed": "enzyme activity", "mode": "inhibitor", "tested at": "1 µM", "measurement": "inhibition", "value": "< 10%"}
{"SMILES": "Oc1cccc(-c2nc(N3CCOCC3)c3oc4ncccc4c3n2)c1", "observed": "enzyme activity", "mode": "inhibitor", "tested at": "10 µM", "measurement": "remaining activity", "value": "102%"}
{"SMILES": "CC(C)(O)[C@H]1CC[C@H](Nc2ccc3ncc(-c4cccc(C(F)(F)F)c4)n3n2)CC1", "observed": "enzyme activity", "mode": "inhibitor", "tested at": "1 µM", "measurement": "remaining activity", "value": "61%"}
{"SMILES": "Cc1ccc(Nc2nccc(N(C)c3ccc4c(C)n(C)nc4c3)n2)cc1S(N)(=O)=O", "observed": "enzyme activity", "mode": "inhibitor", "tested at": "0.3 µM", "measurement": "inhibition", "value": "-9%"}
{"SMILES": "Cn1cc(Cl)c2c(Oc3c(F)cc(Nc4cc(Cl)nc(N)n4)cc3F)ccnc21", "observed": "cell-free assay", "method": "competition with immobilised ligand", "tested at": "0.1 µM", "measurement": "remaining binding", "value": "98%"}
{"SMILES": "Cc1sc(C(=O)NC2COC2)cc1-n1cc(NC(=O)Nc2c(F)cccc2Cl)cn1", "observed": "enzyme activity", "mode": "inhibitor", "tested at": "10 µM", "measurement": "remaining activity", "value": "97%"}
{"SMILES": "COc1cc2ncnc(Nc3ccc(Oc4ccccc4)cc3C)c2cc1OC", "observed": "enzyme activity", "mode": "inhibitor", "tested at": "1 µM", "measurement": "inhibition", "value": "11%"}
{"SMILES": "Cn1c2c(Cl)c(Cl)ccc2c2cc(N)[nH]c(=O)c21", "observed": "thermal stability", "method": "DSF", "tested at": "10 µM", "measurement": "ΔTm", "value": "2.8 °C"}
{"SMILES": "C#Cc1cccc(Nc2ncnc3cc(OCCOC)c(OCCOC)cc23)c1", "observed": "cell-free assay", "tested at": "0.5 µM", "measurement": "remaining signal", "value": "78.9%"}
{"SMILES": "O=C(Nc1ccc(Oc2ccc(F)cc2)cc1)N1CCc2ncccc2[C@H]1c1ccc(F)cc1", "observed": "cell-free assay", "method": "competition with immobilised ligand", "tested at": "1 µM", "measurement": "remaining binding", "value": "99%"}
{"SMILES": "CCN(CC)CCNC(=O)c1c(C)[nH]c(/C=C2\\C(=O)Nc3ccc(F)cc32)c1C", "observed": "enzyme activity", "mode": "inhibitor", "tested at": "10 µM", "measurement": "inhibition", "value": "22%"}
{"SMILES": "C[C@@H]1CN(c2cc(-c3n[nH]c4ccc(OC5(C)CC5)cc34)ncn2)C[C@H](C)O1", "observed": "cell-free assay", "method": "competition with immobilised ligand", "tested at": "0.1 µM", "measurement": "remaining binding", "value": "66%"}
{"SMILES": "COc1cc(Cl)c(C(=O)N[C@@H](CN[C@H]2CC[C@@H](N)CC2)Cc2ccc(C#N)cc2)cc1-c1ccc(CN[C@H](C)c2ccc(C)cc2)o1", "observed": "enzyme activity", "mode": "inhibitor", "tested at": "1 µM", "measurement": "remaining activity", "value": "104%"}
{"SMILES": "CN(C)C(=O)Cn1cc(-c2nc([C@@](C)(c3ccc(-c4cnc(N)nc4)cc3)C3CC3)no2)cn1", "observed": "cell-free assay", "method": "competition with immobilised ligand", "tested at": "1 µM", "measurement": "remaining binding", "value": "88%"}
{"SMILES": "Cn1c2c(c3ccc(Cl)c(Cl)c31)C(C#N)C(C)(C)NC2=O (stereo not shown)", "observed": "thermal stability", "method": "DSF", "tested at": "10 µM", "measurement": "ΔTm", "value": "2.6 °C"}
{"SMILES": "CCCOc1ccc(OC)c(F)c1C(=O)c1ccc(C(=O)N[C@@H]2CNC[C@H]2NC(=O)c2ccc3[nH]ncc3c2)cc1", "observed": "enzyme activity", "mode": "inhibitor", "tested at": "10 µM", "measurement": "remaining activity", "value": "108%"}
{"SMILES": "CCN(CC)c1ccc(C2=NNC(=O)CC2C)cc1[N+](=O)[O-] (stereo not shown)", "observed": "enzyme activity", "mode": "inhibitor", "tested at": "10 µM", "measurement": "remaining activity", "value": "96%"}
{"SMILES": "FC(F)(F)c1ccc2c(c1)nc(-c1cccnc1)n2C1CC1", "observed": "cell-free assay", "method": "competition with immobilised ligand", "tested at": "1 µM", "measurement": "remaining binding", "value": "100%"}
{"SMILES": "Cn1c2c(c3ccc(Cl)c(Cl)c31)C(C#N)C1(CCN(C(=O)OC(C)(C)C)CC1)NC2=O (racemic)", "observed": "thermal stability", "method": "DSF", "tested at": "10 µM", "measurement": "ΔTm", "value": "-0.1 °C"}
{"SMILES": "O=C(Nc1cnc(Oc2ccc(F)cc2)nc1)N1CCc2ncccc2[C@@H]1c1ccc(F)cc1", "observed": "cell-free assay", "method": "competition with immobilised ligand", "tested at": "1 µM", "measurement": "remaining binding", "value": "93%"}
{"SMILES": "CC(C)(C)c1nc2c(s1)c1nc(N)ncc1c1ccc(NS(=O)(=O)c3c(F)cccc3F)c(F)c12", "observed": "enzyme activity", "mode": "inhibitor", "method": "radiometric", "tested at": "1 µM", "measurement": "remaining activity", "value": "88%"}
{"SMILES": "CNC(=O)c1cc(Oc2ccc(NC(=O)Nc3ccc(Cl)c(C(F)(F)F)c3)cc2)ccn1", "observed": "cell-free assay", "tested at": "0.5 µM", "measurement": "remaining signal", "value": "108%"}
{"SMILES": "Nc1nc(Nc2ccccc2)sc1C(=O)c1c(F)cccc1F", "observed": "enzyme activity", "mode": "inhibitor", "tested at": "10 µM", "measurement": "remaining activity", "value": "111%"}
{"SMILES": "CN1CCC2(CC1)NC(=O)c1c(c3ccc(Cl)c(Cl)c3n1C)C2C#N (racemic)", "observed": "thermal stability", "method": "DSF", "tested at": "10 µM", "measurement": "ΔTm", "value": "2.5 °C"}
{"SMILES": "CN([C@@H]1CCc2c(CC(=O)O)c3cc(S(C)(=O)=O)ccc3n2C1)S(=O)(=O)c1ccc(F)cc1", "observed": "cell-free assay", "method": "competition with immobilised ligand", "tested at": "1 µM", "measurement": "remaining binding", "value": "91%"}
{"SMILES": "COc1cc(Nc2cnc(C#N)c(O[C@H](C)CN(C)C)n2)ncc1-c1cnn(C)c1", "observed": "enzyme activity", "mode": "inhibitor", "method": "radiometric", "tested at": "10 µM", "measurement": "remaining activity", "value": "87%"}
{"SMILES": "COc1cccc(CNC(=O)c2nc3scc(COCc4ccc(C(=O)O)cc4)c3c(=O)[nH]2)c1", "observed": "cell-free assay", "method": "competition with immobilised ligand", "tested at": "1 µM", "measurement": "remaining binding", "value": "90.7%"}
{"SMILES": "CN(c1ncccc1CNc1nc(Nc2ccc3c(c2)CC(=O)N3)ncc1C(F)(F)F)S(C)(=O)=O", "observed": "enzyme activity", "mode": "inhibitor", "tested at": "1 µM", "measurement": "inhibition", "value": "50.7%"}
{"SMILES": "N#CCCc1ccc2c(c1)-c1[nH]c3ccc([N+](=O)[O-])cc3c1CC(=O)N2", "observed": "cell-free assay", "tested at": "0.5 µM", "measurement": "remaining signal", "value": "91.2%"}
{"SMILES": "Cc1ccc(C(=O)NCc2ccsc2)cc1C#Cc1cn(C(C)C)c2ncnc(N)c12", "observed": "enzyme activity", "mode": "inhibitor", "tested at": "1 µM", "measurement": "activity vs control", "value": "94%"}
